We go through three compounds from ChEMBL document CHEMBL4251567 (Eur J Med Chem, 2018).

For assay [1], the target named is Histone deacetylase 3 (Homo sapiens) (UniProt O15379). The assay is described as follows: Inhibition of HDAC3 in human HeLa-S3 cell lysates assessed as remaining activity at 5 uM preincubated for 15 mins followed by HDAC-Glo substrate addition measured after 30 to 40 mins by […] relative to control. In outline: (§1)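 Antibody-capture (ELISA-type) assay: HDAC antibody coated in carbonate/bicarbonate buffer pH 9.4, wells blocked with 5% milk in TBST. HeLa-S3 lysate added at 1 mg/mL for HDAC3, 1 h at 4 °C, then washed. Inhibitor in DMSO preincubated 15 min at RT in HDAC-Glo buffer. HDAC-Glo reagent added, luminescence read after 30-40 min. Concentrations are final. Background = no-antibody well; activity given as % of DMSO control.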

For assay [2], the target named is T1, Protein deacetylase HDAC6 (Homo sapiens) (UniProt Q9UBN7).
T1 sequence (whole entry): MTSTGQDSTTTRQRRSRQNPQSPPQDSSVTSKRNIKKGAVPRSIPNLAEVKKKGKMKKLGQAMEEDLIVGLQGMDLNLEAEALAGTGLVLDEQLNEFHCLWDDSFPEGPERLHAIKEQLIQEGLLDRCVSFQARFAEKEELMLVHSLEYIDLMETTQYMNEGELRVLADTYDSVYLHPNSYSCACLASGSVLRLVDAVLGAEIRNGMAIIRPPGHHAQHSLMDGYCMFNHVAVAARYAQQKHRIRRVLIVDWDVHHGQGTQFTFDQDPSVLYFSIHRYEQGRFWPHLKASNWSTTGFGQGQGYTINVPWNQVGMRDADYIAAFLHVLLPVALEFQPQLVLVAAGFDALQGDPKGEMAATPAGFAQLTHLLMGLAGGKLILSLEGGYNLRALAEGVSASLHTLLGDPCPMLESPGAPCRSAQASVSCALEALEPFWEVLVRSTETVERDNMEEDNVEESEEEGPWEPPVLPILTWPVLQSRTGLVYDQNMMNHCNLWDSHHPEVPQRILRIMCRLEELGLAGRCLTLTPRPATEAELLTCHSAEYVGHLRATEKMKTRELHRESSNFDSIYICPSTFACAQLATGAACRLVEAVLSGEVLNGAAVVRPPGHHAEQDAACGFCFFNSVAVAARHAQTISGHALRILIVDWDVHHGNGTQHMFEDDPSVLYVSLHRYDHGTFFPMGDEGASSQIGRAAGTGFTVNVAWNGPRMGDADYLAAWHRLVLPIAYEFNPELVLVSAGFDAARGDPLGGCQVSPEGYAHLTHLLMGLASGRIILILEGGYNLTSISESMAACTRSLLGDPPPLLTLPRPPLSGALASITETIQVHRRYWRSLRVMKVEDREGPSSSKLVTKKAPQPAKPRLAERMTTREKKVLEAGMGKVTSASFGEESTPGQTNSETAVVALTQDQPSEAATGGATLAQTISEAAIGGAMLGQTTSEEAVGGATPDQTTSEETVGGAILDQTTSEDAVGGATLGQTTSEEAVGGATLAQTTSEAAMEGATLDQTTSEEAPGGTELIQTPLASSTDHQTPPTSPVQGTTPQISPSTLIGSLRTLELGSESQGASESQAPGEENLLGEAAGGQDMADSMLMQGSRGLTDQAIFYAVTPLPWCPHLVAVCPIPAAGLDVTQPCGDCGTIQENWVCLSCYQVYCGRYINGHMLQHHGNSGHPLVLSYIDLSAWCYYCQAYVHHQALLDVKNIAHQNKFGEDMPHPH
The assay is described as follows: Inhibition of HDAC6 in human HeLa-S3 cell lysates assessed as remaining activity at 5 uM preincubated for 15 mins followed by HDAC-Glo substrate addition measured after 30 to 40 mins by […] relative to control. In outline:
(§2)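 HDAC6 captured on an anti-HDAC6 antibody-coated plate (2 μg/mL, pH 9.4 carbonate buffer, milk-blocked). HeLa-S3 lysate loaded at 1 mg/mL, 1 h at 4 °C, then washed. 15 min RT preincubation with inhibitor in DMSO; HDAC-Glo reagent added, luminescence read at 30-40 min. Concentrations are final. Background = no-antibody well; values are % activity versus DMSO control.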

Assay [3] addresses T1, Protein deacetylase HDAC6 (Homo sapiens). The assay is described as follows: Inhibition of HDAC6 in human HeLa-S3 cell lysates assessed as remaining activity at 1.25 uM preincubated for 15 mins followed by HDAC-Glo substrate addition measured after 30 to 40 mins by […] relative to control. Put shortly:
as §2

Assay [4] addresses T2, Histone deacetylase (Homo sapiens) (UniProt Q13547+O15379+Q9UBN7+Q92769+Q9UQL6+Q8WUI4+Q9BY41+Q96DB2+P56524+Q9UKV0+Q969S8). The assay is described as follows: Inhibition of HDAC in human HeLa-S3 cell lysates assessed as residual activity at 1.2 x 10^-5 M preincubated for 15 mins followed by HDAC-Glo substrate addition measured after 35 mins by […] relative to control. The assay is classed as protein assay.

Assay [5] deals with T2, Histone deacetylase (Homo sapiens). Nature of the assay: Inhibition of HDAC in human HeLa-S3 cell lysates assessed as residual activity at 6 x 10^-6 M preincubated for 15 mins followed by HDAC-Glo substrate addition measured after 35 mins by […] relative to control. The assay is classed as protein assay. Put shortly:
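Lysate (1 μg total protein) in HDAC-Glo buffer was preincubated with inhibitor in DMSO for 15 min at room temperature. HDAC-Glo substrate/developer reagent was added and luminescence read after 35 min. Concentrations are final. Signal corrected for a no-lysate blank; % of DMSO control.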

Assay [6] concerns the target Histone deacetylase 1 (Homo sapiens) (UniProt Q13547). Nature of the assay: Inhibition of HDAC1 in human HeLa-S3 cell lysates assessed as remaining activity at 8 x 10^-6 M preincubated for 15 mins followed by HDAC-Glo substrate addition measured after 30 to 40 mins by […] relative to control.
Assay [7] has the same target. Nature of the assay: Inhibition of HDAC1 in human HeLa-S3 cell lysates assessed as remaining activity at 2 x 10^-6 M preincubated for 15 mins followed by HDAC-Glo substrate addition […] relative to control.
Assay [8] addresses Histone deacetylase 3 (Homo sapiens) (UniProt O15379). Nature of the assay: Inhibition of HDAC3 in human HeLa-S3 cell lysates assessed as remaining activity at 8 x 10^-6 M preincubated for 15 mins followed by HDAC-Glo substrate addition measured after 30 to 40 mins by […] relative to control. In outline: as §1
For assay [9] the target is unchanged. Nature of the assay: Inhibition of HDAC3 in human HeLa-S3 cell lysates assessed as remaining activity at 4 x 10^-6 M preincubated for 15 mins followed by HDAC-Glo substrate addition measured after 30 to 40 mins by fluorimetric method relative to control. In outline:
as §1

Assay [10] shares this target. The assay is described as follows: Inhibition of HDAC3 in human HeLa-S3 cell lysates assessed as remaining activity at 2 x 10^-6 M preincubated for 15 mins followed by HDAC-Glo substrate addition measured after 30 to 40 mins by […] relative to control. In outline:
as §1

For assay [11] the target is unchanged. The assay is described as follows: Inhibition of HDAC3 in human HeLa-S3 cell lysates assessed as remaining activity at 1 x 10^-6 M preincubated for 15 mins followed by HDAC-Glo substrate addition measured after 30 to 40 mins by […] relative to control. In outline: as §1

Chain of Histone deacetylase 3 (Homo sapiens) (O15379 whole entry): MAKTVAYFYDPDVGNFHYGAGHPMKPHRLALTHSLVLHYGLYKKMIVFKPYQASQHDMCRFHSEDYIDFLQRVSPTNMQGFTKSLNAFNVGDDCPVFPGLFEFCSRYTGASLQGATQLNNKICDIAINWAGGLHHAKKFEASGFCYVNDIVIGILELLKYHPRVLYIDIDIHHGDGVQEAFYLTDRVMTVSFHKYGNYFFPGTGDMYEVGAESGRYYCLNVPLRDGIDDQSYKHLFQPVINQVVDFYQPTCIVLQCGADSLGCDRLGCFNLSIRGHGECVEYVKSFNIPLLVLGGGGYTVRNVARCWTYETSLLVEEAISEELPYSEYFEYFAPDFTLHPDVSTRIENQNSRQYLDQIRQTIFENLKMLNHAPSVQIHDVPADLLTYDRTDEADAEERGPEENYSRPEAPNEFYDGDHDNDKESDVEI
Chain of Histone deacetylase 1 (Homo sapiens) (Q13547 whole entry): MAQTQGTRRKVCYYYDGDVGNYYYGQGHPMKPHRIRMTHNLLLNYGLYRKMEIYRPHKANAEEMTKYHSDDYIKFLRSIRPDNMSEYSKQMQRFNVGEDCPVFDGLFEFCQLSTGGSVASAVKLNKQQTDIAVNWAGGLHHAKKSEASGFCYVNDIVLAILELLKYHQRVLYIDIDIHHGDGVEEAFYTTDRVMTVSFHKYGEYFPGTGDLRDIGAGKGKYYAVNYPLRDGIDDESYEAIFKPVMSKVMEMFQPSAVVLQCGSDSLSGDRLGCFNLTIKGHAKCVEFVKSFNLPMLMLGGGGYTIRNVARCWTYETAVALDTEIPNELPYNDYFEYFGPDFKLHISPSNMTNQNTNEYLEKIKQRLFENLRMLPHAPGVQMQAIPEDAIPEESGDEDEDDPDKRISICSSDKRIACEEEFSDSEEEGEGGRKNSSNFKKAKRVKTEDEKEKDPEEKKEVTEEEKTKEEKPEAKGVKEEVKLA

`O=C(CCC(CCCC(=O)Nc1ccccc1)Cc1ccccc1)NO` (racemic): the Activity amounted to 90% in assay [1] and 2.9% in [2].

Take `CCCCCCC(CCCC(=O)Nc1ccccc1)CCC(=O)NO` (stereo unspecified): the Activity in assay [3] is 21%.

Regarding `CCC(CCCC(=O)Nc1ccccc1)CCC(=O)NO` (stereo unspecified), the Activity in assay [4] stood at 53%; in assay [5] it was 82%; in [6] it was 32%; in assay [7], 68%; in [8], 52%; in assay [9], 64%. Further, the Activity is 71% in assay [10] and 83% in assay [11].
